Measured values taken from ChEMBL document CHEMBL1122426, “Radioiodine-labeled N,N-dimethyl-N'-(2-hydroxy-3-alkyl-5-iodobenzyl)-1,3-propanediamines for brain perfusion imaging” (J Med Chem, 1983).

Experiments:
Rattus norvegicus [1] = organism: Rattus norvegicus; assay: Effect of specific activity of compound on biodistribution in rats blood 1 hr after injection at the dose of 6.25 mg value expressed in average % dose per organ; value may range from 0.55 to 0.64; assay type: ADME, organism-based; settings: in vivo
Summary of the method: (§1)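 Rats received an intravenous injection of the I-125 labeled diamine with added unlabeled carrier (6.25, 2.5, 0.25 or 0.025 mg per dose). At 1 h, organs were counted. Percent dose per organ came from comparing tissue radioactivity with diluted aliquots of the injected dose. Values are the average and range of 3 rats. Brain/blood ratio was taken from % dose per gram, calculated using mean organ weights (brain 1.65 g; blood 18 g).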

Rattus norvegicus [2] = organism: Rattus norvegicus; assay: Effect of specific activity of compound on biodistribution in rats brain 1 hr after injection at the dose of 2.5 mg value expressed in average % dose per organ; value may range from 2.13 to 2.36; assay type: ADME, organism-based; settings: in vivo; summary of the method: as §1
Rattus norvegicus [3] = organism: Rattus norvegicus; assay: Effect of specific activity of compound on biodistribution in rats heart 1 hr after injection at the dose of 0.25 mg value expressed in average % dose per organ 0.69 to 0.74; assay type: ADME, organism-based; settings: in vivo; summary of the method: as §1
Rattus norvegicus [4] = assay: Biodistribution of I-125 labeled compound in rat brain to blood ratio, 2 min after intravenous injection, value expressed in % dose per gram ratio; assay type: ADME, organism-based
Summary of the method: (§2)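 Rats given I-125 diamine iv; tissue activity at 2 min or 1 h compared with diluted injected-dose aliquots. % dose per gram approximated as % dose per organ divided by mean organ weight (brain 1.65 g; blood 18 g). Ratio taken from the per-gram values.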

Rattus norvegicus [5] = organism: Rattus norvegicus; assay: Effect of specific activity of compound on biodistribution in rats lungs 1 hr after injection at the dose of 0.25 mg value expressed in average % dose per organ; value may range from 12.0 to 20.3; assay type: ADME, organism-based, Lung; settings: in vivo; summary of the method: as §1
Rattus norvegicus [6] = organism: Rattus norvegicus; assay: Effect of specific activity of compound on biodistribution in rats lungs 1 hr after injection at the dose of 2.5 mg value expressed in average % dose per organ; value may range from 5.89 to 8.67; assay type: ADME, organism-based, Lung; settings: in vivo; summary of the method: as §1
Rattus norvegicus [7] = organism: Rattus norvegicus; assay: Effect of specific activity of compound on biodistribution in rats lungs after injection at the dose of 0.025 mg value expressed in average % dose per organ; value may range from 12.0 to 14.5; assay type: ADME, organism-based, Lung; settings: in vivo; summary of the method: as §1
Rattus norvegicus [8] = organism: Rattus norvegicus; assay: Effect of specific activity of compound on biodistribution in rats muscle 1 hr after injection at the dose of 0.25 mg value expressed in average % dose per organ; value may range from 11.0 to 13.4; assay type: ADME, organism-based, Muscle tissue; settings: in vivo; summary of the method: as §1
Rattus norvegicus [9] = assay: Biodistribution of I-125 labeled compound in rat heart, 2 min after intravenous injection. value expressed in average % dose per organ; value may range from 3.03 to 3.55; assay type: ADME, organism-based; settings: in vivo
Rattus norvegicus [10] = organism: Rattus norvegicus; assay: Effect of specific activity of compound on biodistribution in rats thyroid after injection at the dose of 0.025 mg value expressed in average % dose per organ; value may range from 0.15 to 0.17; assay type: ADME, organism-based, Thyroid gland; settings: in vivo; summary of the method: as §1
Rattus norvegicus [11] = assay: Biodistribution of I-125 labeled compound in rat brain, 1 hr after intravenous injection. value expressed in average % dose per organ; value may range from 1.71 to 2.54; assay type: ADME, organism-based; settings: in vivo
Rattus norvegicus [12] = assay: Biodistribution of I-125 labeled compound in rat thyroid, 1 hr after intravenous injection. value expressed in average % dose per organ; value may range from 0.17 to 0.23; assay type: ADME, organism-based, Thyroid gland; settings: in vivo
Rattus norvegicus [13] = assay: Biodistribution of I-125 labeled compound in rat thyroid, 2 min after intravenous injection. value expressed in average % dose per organ; value may range from 0.20 to 0.23; assay type: ADME, organism-based, Thyroid gland; settings: in vivo
Rattus norvegicus [14] = assay: Biodistribution of I-125 labeled compound in rat heart, 1 hr after intravenous injection. value expressed in average % dose per organ; value may range from 0.97 to 1.26; assay type: ADME, organism-based; settings: in vivo
Rattus norvegicus [15] = organism: Rattus norvegicus; assay: Effect of specific activity of compound on biodistribution in rats heart 1 hr after injection at the dose of 6.25 mg value expressed in average % dose per organ; value may range from 0.30 to 0.36; assay type: ADME, organism-based; settings: in vivo; summary of the method: as §1
Rattus norvegicus [16] = organism: Rattus norvegicus; assay: Distribution coefficient at pH 7.4 in rat; assay type: ADME, organism-based
Summary of the method: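 Octanol/buffer partition: I-125 labeled diamine mixed with 3 g each of 1-octanol and 0.1 M phosphate buffer at pH 7.0 or 7.4, vortexed 3× 1 min, centrifuged 5 min. Two 0.5 g samples of each layer counted. Value is cpm/g octanol over cpm/g buffer, usually repeated three times.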

Rattus norvegicus [17] = organism: Rattus norvegicus; assay: Effect of specific activity of compound on biodistribution in rats brain to blood ratio 1 hr after injection at the dose of 2.5 mg value expressed in % dose per gram ratio; assay type: ADME, organism-based; summary of the method: as §1
Rattus norvegicus [18] = organism: Rattus norvegicus; assay: Effect of specific activity of compound on biodistribution in rats brain to blood ratio after injection at the dose of 0.025 mg value expressed in % dose per gram ratio; assay type: ADME, organism-based; summary of the method: as §1
Rattus norvegicus [19] = assay: Biodistribution of I-125 labeled compound in rat muscle, 2 min after intravenous injection value expressed in average % dose per organ; value may range from 5.84 to 12.8; assay type: ADME, organism-based, Muscle tissue; settings: in vivo
[20] = Biodistribution of […] compound in a monkey bone. 1 hr after intravenous injection. the value expressed in %dose/organ; assay type: ADME, organism-based, Bone element; settings: simiiformes, in vivo
Summary of the method: (§3)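 Monkey sedated with ketamine and anesthetized with nembutal, then given ~100 μCi [125I] label (~7 mCi/mg) intravenously. Killed 1 h later by nembutal overdose. Organs dissected, weighed and counted. % dose per organ found against diluted injected-dose aliquots; % dose per gram also reported; brain/blood from per-gram values. Single animal.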

[21] = Biodistribution of [123I]- compound in a monkey brain. 1 hr after intravenous injection. the value expressed in %dose/organ; assay type: ADME, organism-based; settings: simiiformes, in vivo
[22] = Biodistribution of […] compound in a monkey heart. 1 hr after intravenous injection. the value expressed in%dose/organ; assay type: ADME, organism-based; settings: simiiformes, in vivo; summary of the method: as §3
Rattus norvegicus [23] = organism: Rattus norvegicus; assay: Effect of specific activity of compound on biodistribution in rats brain 1 hr after injection at the dose of 0.25 mg value expressed in average % dose per organ; value may range from 1.76 to 1.97; assay type: ADME, organism-based; settings: in vivo; summary of the method: as §1
Rattus norvegicus [24] = assay: Biodistribution of I-125 labeled compound in rat brain to blood ratio, 1 hr after intravenous injection. value expressed in % dose per gram ratio; assay type: ADME, organism-based; summary of the method: as §2
[25] = Biodistribution of [125I]- compound in a monkey lungs.1h after intravenous injection. the value expressed in%dose/organ; settings: simiiformes, in vivo
[26] = Biodistribution of [125I]- compound in a monkey heart. 1 hr after intravenous injection. the value expressed in %dose/gram; settings: simiiformes, in vivo
[27] = Biodistribution of [125I]- compound in a monkey liver. 1 hr after intravenous injection. the value expressed in %dose/gram; settings: simiiformes, in vivo
[28] = Biodistribution of [125I]- compound in a monkey muscle. 1 hr after intravenous injection. the value expressed in %dose/gram; settings: simiiformes, in vivo
[29] = Biodistribution of [125I]- compound in a monkey spleen. 1 hr after intravenous injection. the value expressed in %dose/gram; settings: simiiformes, in vivo
[30] = Biodistribution of [125I]- compound in a monkey liver. 1 hr after intravenous injection. the value expressed in %dose/organ; settings: simiiformes, in vivo
[31] = Biodistribution of [125I]- compound in a monkey kidneys. 1 hr after intravenous injection. the value expressed in %dose/gram; settings: simiiformes, in vivo
[32] = Biodistribution of [125I]- compound in a monkey thyroid. 1 hr after intravenous injection. the value expressed in %dose/organ; settings: simiiformes, in vivo

With Cc1cc(I)cc(CNCCCN(C)C)c1O the “Average dose per organ” value (Rattus norvegicus [1]) was 0.61%, the “Average dose per organ” value (Rattus norvegicus [2]) was 2.21% and the “Average dose per organ” value (Rattus norvegicus [3]) was 0.72%. The Ratio (Rattus norvegicus [4]) was 7.35%, the “Average dose per organ” value (Rattus norvegicus [5]) was 15.2% and the “Average dose per organ” value (Rattus norvegicus [6]) was 6.87%. For the same compound, the “Average dose per organ” value (Rattus norvegicus [7]) was 12.8%, the “Average dose per organ” value (Rattus norvegicus [8]) was 12.1% and the “Average dose per organ” value (Rattus norvegicus [9]) was 3.23%. For the same compound, the “Average dose per organ” value (Rattus norvegicus [10]) was 0.16%, the “Average dose per organ” value (Rattus norvegicus [11]) was 2.02% and the “Average dose per organ” value (Rattus norvegicus [12]) was 0.19%. For the same compound, the “Average dose per organ” value (Rattus norvegicus [13]) was 0.22%, the “Average dose per organ” value (Rattus norvegicus [14]) was 1.11% and the “Average dose per organ” value (Rattus norvegicus [15]) was 0.33%. For the same compound, the Distribution coefficient (Rattus norvegicus [16]) was 11.6, the Ratio (Rattus norvegicus [17]) was 37.3% and the Ratio (Rattus norvegicus [18]) was 17.6%. For the same compound, the “Average dose per organ” value (Rattus norvegicus [19]) was 9.24%, the Dose per organ [20] was 1.53% and the Dose per organ [21] was 3.18%. For the same compound, the Dose per organ [22] was 5.39%, the “Average dose per organ” value (Rattus norvegicus [23]) was 1.84% and the Ratio (Rattus norvegicus [24]) was 19.7%. For the same compound, the Dose per organ [25] was 33%, the Dose/g [26] was 0.218% and the Dose/g [27] was 0.149%. It also gave a Dose/g [28] of 0.00491%, a Dose/g [29] of 0.267% and a Dose per organ [30] of 19.7%. It also gave a Dose/g [31] of 0.602% and a Dose per organ [32] of 0.333%.
